According to ChEMBL document CHEMBL1828598, “Discovery of gemfibrozil analogues that activate PPARα and enhance the expression of gene CPT1A involved in fatty acids catabolism” (Eur J Med Chem, 2011):
The source made the active and inactive calls. No cut-off for these calls is given here.

Assays:
[1] = target: T1, Peroxisome proliferator-activated receptor alpha (Homo sapiens) (UniProt Q07869); test: Agonist activity at Gal4-fused PPARalpha expressed in HEK293 cells after 18 hrs by dual luciferase reporter gene assay relative to gemfibrozil; type: functional, cell-based
T1 sequence (whole entry): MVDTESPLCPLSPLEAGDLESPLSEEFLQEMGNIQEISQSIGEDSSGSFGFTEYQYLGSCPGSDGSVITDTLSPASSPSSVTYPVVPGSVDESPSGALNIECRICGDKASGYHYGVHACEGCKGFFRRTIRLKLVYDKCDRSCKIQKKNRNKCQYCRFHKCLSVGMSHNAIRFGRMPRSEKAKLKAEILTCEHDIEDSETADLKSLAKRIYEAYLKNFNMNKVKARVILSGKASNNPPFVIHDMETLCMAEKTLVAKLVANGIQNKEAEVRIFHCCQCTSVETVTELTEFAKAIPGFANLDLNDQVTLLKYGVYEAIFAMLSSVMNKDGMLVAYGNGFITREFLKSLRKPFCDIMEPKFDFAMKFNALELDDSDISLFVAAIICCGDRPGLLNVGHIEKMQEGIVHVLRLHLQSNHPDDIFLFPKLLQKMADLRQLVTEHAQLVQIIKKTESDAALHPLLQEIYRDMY
Procedure, shortened: (§1)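 HEK293 cells were grown in DMEM with 10% FCS, penicillin/streptomycin, sodium pyruvate and nonessential amino acids at 37 °C, 5% CO2. The next day they were transfected in serum-free medium by calcium phosphate with GAL4-PPARα LBD (30 ng), firefly luciferase reporter (50 ng), renilla normalization vector (20 ng) and carrier DNA. Ligands were added 8 h later for 18 h. Efficacy is given as % of maximal gemfibrozil fold induction, from at least three separate experiments.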

[2] = target: T1, Peroxisome proliferator-activated receptor alpha (Homo sapiens); test: Agonist activity at PPARalpha in human HepG2 cells assessed as upregulation of CPT1a mRNA expression at 0.1 to 100 uM after 24 hrs by quantitative RT-PCR analysis; type: functional, cell-based
Procedure, shortened: (§2)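 HepG2 cells were kept in DMEM with 10% FCS and 1% penicillin/streptomycin and seeded at 5 × 10⁵ cells/well the day before. They were treated 24 h with ligands in DMSO diluted in growth medium, and vehicle-only cells served as controls. Total RNA was taken with TRIzol and DNase-treated. CPT1A mRNA was measured by RT-qPCR against cyclophilin and normalized to vehicle-treated cells. Data are mean ± SEM of four independent determinations run in duplicate.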

HEK293 = test: Selectivity ratio of EC50 for Gal4-fused PPARalpha expressed in HEK293 cells to EC50 for Gal4-fused PPARgamma expressed in HEK293 cells; type: cell-based
[3] = target: T2, Peroxisome proliferator-activated receptor alpha (Homo sapiens, UniProt Q07869); test: Agonist activity at Gal4-fused PPARalpha expressed in HEK293 cells after 18 hrs by dual luciferase reporter gene assay; type: functional, cell-based; procedure, shortened: as §1
T2 sequence (Q07869 whole entry): T1 sequence (whole entry)

[4] = target: T1, Peroxisome proliferator-activated receptor alpha (Homo sapiens); test: Agonist activity at PPARalpha in human HepG2 cells assessed as upregulation of CPT1a mRNA expression at 100 uM after 24 hrs by quantitative RT-PCR analysis relative to gemfibrozil; type: functional, cell-based; procedure, shortened: as §2
[5] = target: T1, Peroxisome proliferator-activated receptor alpha (Homo sapiens); test: Agonist activity at PPARalpha in human HepG2 cells assessed as upregulation of CPT1a mRNA expression after 24 hrs by quantitative RT-PCR analysis; type: functional, cell-based; procedure, shortened: as §2
[6] = target: T1, Peroxisome proliferator-activated receptor alpha (Homo sapiens); test: Agonist activity at PPARalpha in human HepG2 cells assessed as upregulation of CPT1a mRNA expression at 10 uM after 24 hrs by quantitative RT-PCR analysis relative to gemfibrozil; type: functional, cell-based; procedure, shortened: as §2

## O=C(O)CCCCOc1ccc(NC(=O)Nc2ccccc2)cc1
[1]
  Efficacy: 106%
[2]
  Activity: inactive
HEK293
  Ratio EC50: 1.3
[3]; read-out: EC50
  EC50: 9.3 µM

## CC(=O)c1ccc(OCCCCC(=O)O)cc1
[3]; hek293
  EC50: Not Active

## O=C(O)CCCCOc1ccc(C(=O)/C=C/c2ccccc2)cc1
[1]
  Efficacy: 235%
HEK293
  Ratio EC50: 3
[3]; read-out: EC50
  EC50: 109 µM

## CC(C)(CCCOc1ccc(/N=N/c2ccccc2)cc1)C(=O)O
[1]
  Efficacy: 76%
HEK293
  Ratio EC50: 0.8
[3]; read-out: EC50
  EC50: 43.7 µM

## Cc1ccc(C)c(OCCCC(C)(C)C(=O)O)c1 [GEMFIBROZIL]
[2]
  Activity: Active
HEK293
  Ratio EC50: 0.7
[3]; read-out: EC50
  EC50: 59 µM

## O=C(O)CCCCOc1ccc(/C=C/c2ccccc2)cc1
[1]
  Efficacy: 206%
HEK293
  Ratio EC50: 1.1
[3]; read-out: EC50
  EC50: 18.8 µM

## O=C(O)CCCCOc1ccc(C(=O)c2ccccc2)cc1
[1]
  Efficacy: 123%
HEK293
  Ratio EC50: 1
[3]; read-out: EC50
  EC50: 27.1 µM

## CC(=O)c1ccc(OCCCC(C)(C)C(=O)O)cc1
[3]; hek293
  EC50: Not Active

## CC(C)(CCCOc1ccc(Oc2ccccc2)cc1)C(=O)O
[1]
  Efficacy: 118%
HEK293
  Ratio EC50: 1.4
[3]; read-out: EC50
  EC50: 9.1 µM

## C=CCc1ccc(OCCCC(C)(C)C(=O)O)c(OC)c1
[1]
  Efficacy: 117%
[2]
  Activity: inactive
HEK293
  Ratio EC50: 1
[3]; read-out: EC50
  EC50: 6.6 µM

## O=C(O)CCCCOc1ccc(/N=N/c2ccccc2)cc1
[3]; hek293
  EC50: Not Active

## CC(C)(CCCOc1ccc(C(=O)/C=C/c2ccccc2)cc1)C(=O)O
[1]
  Efficacy: 165%
HEK293
  Ratio EC50: 2.1
[3]; read-out: EC50
  EC50: 61.5 µM

## C=CCc1ccc(OCCCCC(=O)O)c(OC)c1
[1]
  Efficacy: 94%
[2]
  Activity: inactive
HEK293
  Ratio EC50: 0.8
[3]; read-out: EC50
  EC50: 11.3 µM

## CC(C)(CCCOc1ccc(C(=O)c2ccccc2)cc1)C(=O)O
[1]
  Efficacy: 82%
HEK293
  Ratio EC50: 0.9
[3]; read-out: EC50
  EC50: 9.3 µM

## CC(C)(CCCOc1ccc(/C=C/c2ccccc2)cc1)C(=O)O
[1]
  Efficacy: 223%
[4]
  fold change (FC): 6
[5]
  Activity: Dose-dependent effect
[6]
  fold change (FC): 2
HEK293
  Ratio EC50: 1.4
[3]; read-out: EC50
  EC50: 1 µM

## O=C(O)CCCCOc1ccc(Oc2ccccc2)cc1
[3]; hek293
  EC50: Not Active
